This is an account of results in ChEMBL document CHEMBL1143382, “Discovery of chiral cyclopropyl dihydro-alkylthio-benzyl-oxopyrimidine (S-DABO) derivatives as potent HIV-1 reverse transcriptase inhibitors with high activity against clinically relevant mutants” (J Med Chem, 2009).

SMILES strings stand for the structures.

Data set [1] concerns Human immunodeficiency virus 1. In words: Antiviral activity against HIV1 reverse transcriptase Y181C mutant infected in human MT4 cells after 5 days by MTT assay. To be noted: Human immunodeficiency virus 1, MT4, 120 h. Type of data set: functional, organism-based. In short, it runs like this: (§1)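 MT-4 lymphoid cells infected with the HIV-1 strain carrying the indicated RT mutation in the presence of varying compound concentrations. Viable cells counted by tetrazolium (MTT) colorimetric read-out at day 5 post-infection. […] Mock-infected cells were used for cytotoxicity. Values are means of at least two experiments.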
On the technique in general: Tetrazolium dyes change colour on reduction, which living cells bring about.

Data set [2] has as its system Human immunodeficiency virus 1. The data set can be described thus: Antiviral activity against HIV1 reverse transcriptase Y188L mutant infected in human MT4 cells after 5 days by MTT assay. To be noted: Human immunodeficiency virus 1, MT4, 120 h. Type of data set: functional, organism-based. The method, boiled down: as §1
The nature of data set [3]: Cytotoxicity against human MT4 cells by MTT assay. Type of data set: cell-based.
Data set [4] has as its system Human immunodeficiency virus 1. In words: Antiviral activity against wild type HIV1 NL4-3 infected in human MT4 cells after 5 days by MTT assay. Type of data set: functional, organism-based. To be noted: Human immunodeficiency virus 1, NL4-3, MT4, 120 h.
Data set [5] has as its system Human immunodeficiency virus 1. The data set can be described thus: Antiviral activity against HIV1 reverse transcriptase K103N mutant infected in human MT4 cells after 5 days by MTT assay. Type of data set: functional, organism-based. To be noted: Human immunodeficiency virus 1, MT4, 120 h. In short, it runs like this: as §1
The target of data set [6] is Human immunodeficiency virus type 1 reverse transcriptase (Human immunodeficiency virus 1) (UniProt Q72547). The data set can be described thus: Binding affinity to HIV1 reverse transcriptase treated for 3 mins by surface plasmon resonance.
In data set [7] the target is T1, Human immunodeficiency virus type 1 reverse transcriptase (Human immunodeficiency virus 1, UniProt Q72547). In words: Inhibition of wild type HIV1 free reverse transcriptase.
For data set [8], the target named is T1, Human immunodeficiency virus type 1 reverse transcriptase. The data set can be described thus: Inhibition of wild type HIV1 reverse transcriptase-DNA binary complex.
For data set [9] the target is unchanged. In words: Inhibition of wild type HIV1 reverse transcriptase-DNA-dNTP ternary complex.
Data set [10] deals with T2, Human immunodeficiency virus type 1 reverse transcriptase (Human immunodeficiency virus 1, UniProt Q72547, K103N). In words: Inhibition of HIV1 recombinant free reverse transcriptase K103N mutant expressed in Escherichia coli BL21.
Data set [11] has as its target T2, Human immunodeficiency virus type 1 reverse transcriptase. In words: Inhibition of HIV1 recombinant reverse transcriptase K103N mutant-DNA binary complex expressed in Escherichia coli BL21.
For data set [12] the target is unchanged. In words: Inhibition of HIV1 recombinant reverse transcriptase K103N mutant-DNA-dNTP ternary complex expressed in Escherichia coli BL21.
Data set [13] has as its target Human immunodeficiency virus type 1 reverse transcriptase (Human immunodeficiency virus 1) (UniProt Q72547).
The test system of data set [14] is Human immunodeficiency virus type 1 reverse transcriptase (Human immunodeficiency virus 1), Q72547 [K103N].
Data set [15] deals with Human immunodeficiency virus type 1 reverse transcriptase (Human immunodeficiency virus 1), Q72547 [Y181I].

A word on the EC50: it is the concentration needed to bring the measured effect to its halfway point. Low readings indicate an effect from little substance, high ones a need for much substance. For orientation: CC50 means the concentration that lowers cell viability or growth by half. High values mean better tolerance by the cells, low ones harm at low concentration. For `Cc1ccnc2c1NC(=O)c1cccnc1N2C1CC1` [NEVIRAPINE], the half-maximal effective concentration (EC50) in data set [1] and in data set [2] was more than 7500 nM in each case. The same molecule yielded a CC50 in [3] of more than 7500 nM.
With `O=C1Nc2ccc(Cl)cc2[C@@](C#CC2CC2)(C(F)(F)F)O1` [EFAVIRENZ], the 50% effective concentration (EC50) in data set [1] came out at 8 nM; in data set [2] it was 3 nM. In addition, the CC50 in data set [3] is more than 320 nM.
The Ki is the dissociation constant of the complex between target and ligand, obtained from inhibition or displacement. Turning to `COc1ccc([C@@H]2C[C@H]2CSc2nc([C@H](C)c3c(F)cccc3F)c(C)c(=O)[nH]2)cc1`, the half-maximal effective concentration (EC50) in data set [4] came out at 0.07 nM; in data set [5], 36 nM; in [1] it was 13 nM; in data set [2], 1.5 nM. The molecule also yielded a half-maximal cytotoxic concentration (CC50) in [3] of 14600 nM. This molecule also came in with a Ka in data set [6] of 1 ×10⁴ /M/s. For the same molecule, the inhibition constant (Ki) came out at 10 nM in data set [7]; 8 nM in [8]; 9 nM in data set [9]; 65 nM in data set [10]; 40 nM in data set [11]; 30 nM in [12]. Moreover, the ID50 stood at 20 nM in data set [13], 40 nM in data set [14] and 800 nM in data set [15].
As to `Cc1c([C@H](C)c2c(F)cccc2F)nc(SC/C=C/c2ccccc2)[nH]c1=O`, the ID50 in data set [13] was determined as 10 nM; in data set [14], 470 nM; in data set [15], 2990 nM.
As to `COc1ccc([C@H]2C[C@@H]2CSc2nc([C@@H](C)c3c(F)cccc3F)c(C)c(=O)[nH]2)cc1`, the concentration for a half-maximal effect (EC50) is 90 nM in [4], 5510 nM in data set [5], 7240 nM in data set [1] and 1080 nM in data set [2]. This molecule also showed a CC50 in data set [3] of more than 56200 nM. Moreover, the ID50 in [13] is 120 nM; in data set [14], 830 nM; in [15], 2300 nM.
With `COc1ccc(/C=C/CSc2nc([C@@H](C)c3c(F)cccc3F)c(C)c(=O)[nH]2)cc1`, the ID50 stood at 600 nM in data set [13], 7010 nM in data set [14] and 27800 nM in data set [15].
For the molecule `COc1ccc([C@@H]2C[C@H]2CSc2nc([C@@H](C)c3c(F)cccc3F)c(C)c(=O)[nH]2)cc1`, the EC50 was 4.9 nM in data set [4], 2550 nM in [5], 520 nM in data set [1] and 190 nM in [2]. Half-maximal cytotoxicity in data set [3] (CC50) was put at 47200 nM. Further, the ID50 in data set [13] was 300 nM; in data set [14] it was 600 nM; in data set [15] it was 6000 nM.
Regarding `COc1ccc([C@H]2C[C@@H]2CSc2nc([C@H](C)c3c(F)cccc3F)c(C)c(=O)[nH]2)cc1`, the EC50 in [4] came out at 10 nM; in data set [5] it was 3710 nM; in [1], 2700 nM; in data set [2], 700 nM. In addition, the CC50 in data set [3] was more than 56200 nM. The inhibition constant (Ki) in data set [7] was 40 nM; in data set [8] it was 30 nM; in data set [9], 40 nM; in data set [10], 600 nM; in data set [11] it was 400 nM; in data set [12], 300 nM. Moreover, the ID50 in [13] is 40 nM; in data set [14], 400 nM; in data set [15], 900 nM.
Regarding `COc1ccc(/C=C/CSc2nc(C(C)c3c(F)cccc3F)c(C)c(=O)[nH]2)cc1` (racemic), in data set [6], the Ka was 1 ×10⁴ /M/s.
Consider `COc1ccc(C2CC2CSc2nc(C(C)c3c(F)cccc3F)c(C)c(=O)[nH]2)cc1` (racemic), for which the EC50 in data set [4] amounted to 0.6 nM; in data set [5] it was 520 nM; in [1], 160 nM; in [2], 45 nM. The molecule further gave a 50% cytotoxic concentration (CC50) in [3] of 37300 nM. The ID50 in data set [13] was 40 nM; in data set [14] it was 3000 nM; in data set [15], 6000 nM.
Regarding `Cc1cc(C#N)cc(C)c1Oc1nc(Nc2ccc(C#N)cc2)nc(N)c1Br`, in data set [6], the Ka was 0.8 ×10⁴ /M/s.
